# In ChEMBL document CHEMBL5154669, “G-Quadruplex DNA as a Target in Pathogenic Bacteria: Efficacy of an Extended Naphthalene Diimide Ligand and Its Mode of Action” (J Med Chem, 2022):
# What was measured:
# Type in all cases: functional
# Acinetobacter baumannii = test: Bacteriostatic activity against Acinetobacter baumannii LMG 01041 assessed as inhibition of bacterial growth
# Outline: (§1)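 A standard MIC plate (128–2 μM, cMHB, 20 h, 37 °C) was read at OD600. Each well then seeded at 10% a fresh compound-free cMHB plate, grown another 20 h at 37 °C and read at OD600. No growth at the same concentration in both plates counted as bactericidal. Growth above the MIC counted as bacteriostatic. Done in triplicate.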
# Klebsiella pneumoniae = test: Bactericidal activity against Klebsiella pneumoniae LMG 20218 assessed as inhibition of bacterial growth; outline: as §1
# Salmonella enterica = test: Antibacterial activity against Salmonella enterica LMG 07233 assessed as inhibition of bacterial growth incubated for 20 hrs by CLSI based broth microdilution method
# Outline: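 Broth microdilution in cation-adjusted Mueller-Hinton broth following CLSI guidelines. DMSO stocks were at 10 mM; compounds were twofold serially diluted over 128 to 2 μM. The inoculum was at 5 × 10⁵, prepared from colonies grown 20 h at 37 °C and adjusted to 0.5 McFarland. Plates ran 20 h at 37 °C with OD600 read-out. MIC was the lowest concentration inhibiting visible growth, in triplicate.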
compound,measurement,setting,value
CN(C)CCCn1c(=O)c2ccc3c(=O)n(CCCN(C)C)c(=O)c4c5[nH]c6ccccc6[nH]c5c(c1=O)c2c34.O=C(O)C(F)(F)F.O=C(O)C(F)(F)F,MIC,Acinetobacter baumannii,128 µM
same,MIC,Klebsiella pneumoniae,> 128 µM
same,MIC,Salmonella enterica,64 µM
